Laboratory results as given in ChEMBL document CHEMBL3132830, “Discovery of a Potent Anti-tumor Agent through Regioselective Mono-N-acylation of 7H-Pyrrolo[3,2-f]quinazoline-1,3-diamine” (Medchemcomm, 2013).
The source made the active and inactive calls. The rule behind the calls is not given here.

How the values were obtained:
[1] = tested on: MDA-MB-468; experiment: Growth inhibition of human MDA-MB-468 cells after 72 hrs by MTT assay; assay type: functional; conditions: MDA-MB-468, 72 h
Outline: (§1)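 MTT assay in triple-negative breast cancer cells; 72 h continuous compound exposure; top concentration tested 100 μM. GI50 is the concentration giving 50% growth inhibition over 72 h. Values are mean ± SD of at least two independent experiments, each run in duplicate.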

[2] = tested on: MDA-MB-231; experiment: Growth inhibition of human MDA-MB-231 cells after 72 hrs by MTT assay; assay type: functional; conditions: MDA-MB-231, 72 h; outline: as §1
[3] = tested on: HMEC; experiment: Toxicity against HMEC at 0.1 uM after 72hrs by MTT assay; assay type: cell-based; conditions: human
Outline: (§2)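 Normal human mammary epithelial cells (HMEC) exposed to compound continuously for 72 h; toxicity read at concentrations from 0.1 μM up to 10 μM.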

[4] = tested on: HEK-293T; experiment: Inhibition of CREB binding protein (unknown origin) expressed in HEK293T cells assessed as reduction in CREB-mediated gene transcription up to 10 uM by CREB reporter gene assay; assay type: cell-based; conditions: Homo sapiens
Outline: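 CREB-mediated gene transcription measured with a CREB reporter assay in HEK 293T cells; compound tested at concentrations up to 10 μM.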

[5] = target: T1, Dihydrofolate reductase (Homo sapiens) (UniProt P00374); experiment: Inhibition of human DHFR up to 10 uM
T1 sequence (whole entry): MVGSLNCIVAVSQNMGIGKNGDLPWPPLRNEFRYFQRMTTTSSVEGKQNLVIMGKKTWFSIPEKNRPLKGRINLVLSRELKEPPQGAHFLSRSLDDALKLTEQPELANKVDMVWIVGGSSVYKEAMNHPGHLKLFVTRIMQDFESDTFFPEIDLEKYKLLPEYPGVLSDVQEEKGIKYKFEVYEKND

[6] = tested on: HMEC; experiment: Toxicity against HMEC at 10 uM after 24 hrs by MTT assay; assay type: cell-based; conditions: human
Outline: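 HMEC given a 24 h drug treatment; toxicity assessed at concentrations up to 10 μM.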

[7] = tested on: HMEC; experiment: Toxicity against HMEC at 10 uM after 72 hrs by MTT assay; assay type: cell-based; conditions: human; outline: as §2
[8] = tested on: HMEC; experiment: Toxicity against HMEC up to 5 uM after 72 hrs by MTT assay; assay type: cell-based; conditions: human; outline: as §2

| GI50 [1] [µM] | GI50 [2] [µM] | Compound | also measured |
| --- | --- | --- | --- |
| 27.4 | 25.5 | CCCC(=O)Nc1nc(N)c2c(ccc3[nH]ccc32)n1 | – |
| 8.91 | 8.46 | Nc1nc(NC(=O)c2ccc3ccccc3c2)c2c(ccc3[nH]ccc32)n1 | – |
| 2.24 | 2.43 | CC(C)(C)[Si](C)(C)OCCCCC(=O)Nc1nc(N)c2c(ccc3[nH]ccc32)n1 | – |
| > 100 | > 100 | CC(=O)Nc1nc(NC(C)=O)c2c(ccc3[nH]ccc32)n1 | – |
| > 100 | > 100 | CC(C)C(=O)Nc1nc(N)nc2ccc3[nH]ccc3c12 | – |
| 0.085 | 0.15 | COc1cccc2c1C(=O)c1c(O)c3c(c(O)c1C2=O)C[C@@](O)(C(=O)CO)C[C@@H]3O[C@H]1C[C@H](N)[C@H](O)[C@H](C)O1 [DOXORUBICIN] | Activity [3]: Toxic |
| 20.3 | 18.7 | CCC(=O)Nc1nc(N)nc2ccc3[nH]ccc3c12 | – |
| 11.1 | 15.6 | CC(C)(C)[Si](C)(C)OCCCCC(=O)Nc1nc(N)nc2ccc3[nH]ccc3c12 | – |
| 56.5 | 32.6 | CC(=O)Nc1nc(N)nc2ccc3[nH]ccc3c12 | – |
| 0.44 | 1.6 | Nc1nc(NC(=O)c2ccc3ccccc3c2)nc2ccc3[nH]ccc3c12 | inhibition [4]: inactive; inhibition [5]: inactive; Activity [6]: Non-toxic; Activity [7]: Toxic; Activity [8]: Non-toxic |
| 53.5 | 27.2 | CC(=O)Nc1nc(N)c2c(ccc3[nH]ccc32)n1 | – |
| 29.8 | 39.7 | CC(C)C(=O)Nc1nc(N)c2c(ccc3[nH]ccc32)n1 | – |
| 26.3 | 26.9 | CCCC(=O)Nc1nc(N)nc2ccc3[nH]ccc3c12 | – |
| 24.4 | 21.4 | CCC(=O)Nc1nc(N)c2c(ccc3[nH]ccc32)n1 | – |
| 3.34 | 4.13 | Nc1nc(N)c2c(ccc3[nH]ccc32)n1 | – |
